# Calb biofilm kill – mixture kills Candida albicans biofilm cells. C. albicans biofilm persisters + clotrimazole, fluorescence viability; primary screen in compound mixtures of four per well. inhibition, % at 7.6 µM. hit rate 0.02% among 120,000. AID 1242;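 active means inhibition above 30.3% in the primary screen of four-compound pools, then above 30% when the compound was retested; inconclusive means passed the primary limit but could not be retested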;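 further: compounds exposed to preformed 24 h biofilms for 48 h; 0% = untreated biofilm control and 100% = clotrimazole plus chlorhexidine kill blank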
#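 Probe or stimulus – Clotrimazole 50 µg/mL co-treatment · System – C. albicans biofilms · Schedule – 24 h biofilm formation, then 48 h compound exposure, 37 °C · Evaluation – percent inhibition of biofilm viability · Technique – 2-h Alamar Blue fluorescence, 535/590 nm excitation/emission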
# ROMK primary – modulates human ROMK potassium channel activity; P48048; Tet-inducible ROMK, thallium flux fluorescence; actives lie on both sides; AID 1918; B-score at 10 µM; hit rate 2% among 130,000;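 active means signal ratio slope over the read window, or its plate-corrected B-score, at least 3 SD from the plate mean, either direction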;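 further: B-score of the F/F0 ratio slope over 7 to 12 s after thallium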
# Target sequence (P48048 whole entry, looked up): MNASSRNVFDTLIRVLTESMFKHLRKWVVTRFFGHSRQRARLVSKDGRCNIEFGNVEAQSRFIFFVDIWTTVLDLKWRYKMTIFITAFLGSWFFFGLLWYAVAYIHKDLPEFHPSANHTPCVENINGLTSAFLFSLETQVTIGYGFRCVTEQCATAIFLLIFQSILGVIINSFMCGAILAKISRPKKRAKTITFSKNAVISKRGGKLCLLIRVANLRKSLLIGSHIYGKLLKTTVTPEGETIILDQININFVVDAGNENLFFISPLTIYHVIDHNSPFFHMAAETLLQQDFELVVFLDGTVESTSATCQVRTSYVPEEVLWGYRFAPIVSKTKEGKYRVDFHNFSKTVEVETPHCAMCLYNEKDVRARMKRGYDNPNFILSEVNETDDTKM
# Pf gametocyte – kills late stage P. falciparum gametocytes | inhibition, % at 10.9 µM | AID 743093 | hit rate 0.065% among 150,000 | P. falciparum stage V gametocytes, ATP luminescence, 24 h;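 active means inhibition above the mean plus 3 SD of compounds within the control limits, set per campaign, cut at about 38% in these data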;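 further: 0% = DMSO wells and 100% = medium only without gametocytes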
# ROMK retest – human ROMK channel modulation, retest confirmation. shares compounds with ROMK primary. normalized thallium flux (F/F0 slope) at 10 µM. hit rate 54% among 3,000. ROMK thallium flux, fluorescence ratio; active compounds read low. AID 1917;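 active means Flux at 10 µM at least 3 SD below or above vehicle control mean in one or both replicates; inconclusive means no clear call, values can overlap the other calls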
# Numbers without * were called inactive; ? = inconclusive; . = not tested or not shown. Many of the other results were omitted from the sample, so hits are more common in it than they were.
SMILES,Calb biofilm kill,ROMK primary,Pf gametocyte,ROMK retest
COc1ccc(CNCc2ccc3c(c2)OCO3)c(OC)c1OC,.,.,21,.
COc1ccccc1CNS(=O)(=O)c1cccs1,.,.,-5,.
CSS(=O)(=O)c1cccc2cccnc12,17,.,12,0.09
CC1=NOC(=O)/C1=C\c1ccc(-c2ccc(Br)cc2)o1,18,-0.75,.,.
CCOc1ccccc1CN1CCN(CC2=Cc3cc(OC)ccc3OC2)CC1CCO (stereo not drawn),24,.,-18,0.067*
COc1cccc(C2C(C#N)=C(N)OC(C(C)(C)C)=C2C#N)c1 (stereo not drawn),.,-1.5,.,.
O=S1(=O)CC2N=C(N(Cc3c(F)cccc3Cl)c3ccccc3F)SC2C1 (stereo not drawn),-11,-1.1,-10,.
COc1ccc(C(=O)c2ccccc2)c(OCC(=O)N(C)C)c1,19,-0.37,-1,.
O=C(Nc1cccc(S(=O)(=O)N2CCCCC2)c1)c1ccc2c(=O)n3c(nc2c1)CCCCC3,-2,.,5,0.064*
CCOc1cc(/C=N/N=C(N)N)ccc1OCc1ccc(Cl)cc1,12,-3.9*,-16,0.053*
CCc1nnc(NS(=O)(=O)c2ccc(N3C(=O)c4ccc(C(=O)O)cc4C3=O)cc2)s1,19,0.76,12,.
O=C(COc1ncnc2ccccc12)Nc1ccc(S(=O)(=O)N2CCOCC2)cc1,12,.,-2,.
COc1cc(CNCCc2ccccc2)ccc1OCc1ccc(Cl)nc1,.,-3.7*,25,0.057*
Cc1c(NC(=S)NC(=O)c2ccc(Br)o2)c(=O)n(-c2ccccc2)n1C,7,.,.,.
CCC(=O)N1c2ccccc2NC2=C(C(=O)CC(C)(C)C2)C1c1cccnc1 (stereo not drawn),2,0.43,-4,.
CCc1ccc(C2C(C(=O)O)c3ccccc3C(=O)N2C)cc1 (stereo not drawn),.,0.41,.,.
CCN(CC)c1ccc(C=Nc2ccc(N(C)C)cc2)c(O)c1,.,-2.7*,-7,?
CC(C)C(=O)Nc1cccc(C(=O)Nc2ccc(S(=O)(=O)N3CCOCC3)cc2)c1,.,.,-10,.
O=C(CCC1N=C2c3ccccc3N=C(SCc3ccc(F)cc3)N2C1=O)NCc1ccco1 (stereo not drawn),.,-0.81,.,.
COc1cc2c(C(=O)N3CCN(c4cccc(Cl)c4)CC3)cn(C)c(=O)c2cc1OC,.,-0.84,.,.
CCCN1C(=O)C2(C(C(=O)c3ccc(C)o3)=C(O)C(=O)N2CCCOC)c2ccccc21 (stereo not drawn),19,-0.3,7,.
Cc1c(NC(=O)C(C)OC(=O)CCc2ccccc2)c(=O)n(-c2ccccc2)n1C (stereo not drawn),4,0.036,.,.
CCOc1ccc(NC(=S)NC(=O)c2cncc(Br)c2)cc1,.,.,2,.
CCC(C)[C@@H](N)C(=O)N/N=C/c1cccc2nccnc12 (stereo partly drawn),20,.,.,.
O=C(NC1CCCCCC1)C1c2ccccc2C(=O)N1Cc1cccnc1 (stereo not drawn),.,.,-21,.
SMILES,Calb biofilm kill,ROMK primary,Pf gametocyte,ROMK retest
COc1ccc(NC(=O)Nc2cccc3c2O[C@H](CN(C)C(=O)NC(C)C)[C@@H](C)CN([C@H](C)CO)C3=O)cc1,.,.,1,.
Cc1scc2c1N(C(=O)CN1CCN(C)CC1)c1ccccc1NC2=O,4,3.1*,.,0.075
O=C(O)CNC(=O)/C=C/c1ccc(Cl)cc1Cl,28,0.12,.,.
Cc1cccc(C)c1N1CCN(S(=O)(=O)c2ccccc2)CC1,14,-0.0043,-15,.
COc1cc(/C=C/C(=O)OCC(=O)c2c[nH]c3ccccc23)ccc1OC(F)F,20,.,-23,.
Cc1ccc([N+](=O)[O-])c(OCCn2cnc3ccccc32)c1,18,-3*,-12,?
Cc1cccc(C)c1-n1c(C)cc(/C=N/NC(N)=S)c1C,.,2.8*,.,0.081
FC(F)(F)c1nnc(Nc2ccc(Cl)cc2)s1,29,-1.2,-5,.
CCn1c(CCNC(=O)c2cccs2)n[nH]c1=S,10,.,-8,.
CC(=O)c1ccc(NC2OC(CO)C(O)C(O)C2O)cc1 (stereo not drawn),.,1.3,.,.
CCOC(=O)C1=C(C)OC(N)=C(C#N)C1c1c(C)nn(-c2ccccc2)c1Cl (stereo not drawn),.,-1.9,.,.
Cc1ccc(-n2c(Cl)c(Cl)nc(Cl)c2=O)cc1,7,-4.7*,.,0.047*
CN(CC1CCOCC1)C(=O)CC1C(=O)NCCN1Cc1ccc(-c2ccccc2)cc1 (stereo not drawn),2,-4.1*,.,0.074
CC(C)(C)C(=O)NC(=S)Nc1ccc(Cc2ccncc2)cc1,.,.,0,.
COc1ccc(C([O-])=Nc2ccc[n+](-c3nc4ccccc4nc3NS(=O)(=O)c3ccccc3)c2)cc1,8,.,-19,.
CC1(C)NC(=O)N(CCCCOc2ccc(Cl)cc2C=O)C1=O,14,3.9*,-2,0.092
CCN1CCN(C(c2ccc(F)cc2)c2nnnn2Cc2cccs2)CC1 (stereo not drawn),.,.,0,.
CC(C)c1cc(C(F)(F)F)n2nc(C(=O)Nc3ccc(-n4cnnn4)cc3)cc2n1,14,.,-2,.
CCn1c(CCCc2ccc(OC)c(C)c2)n[nH]c1=S,-2,-0.33,4,.
O=C(CSc1ncnc2c1cnn2-c1ccccc1)Nc1ccccc1,.,1.3,-19,.
COCCNC(=S)NNC(=O)c1ccc(-n2cnnn2)cc1,9,0.9,.,.
COC(=O)c1ccc(OC(=O)c2ccc(OC)cc2)c(OC)c1,13,-0.5,15,.
N#Cc1c2n(c(=S)n(-c3ccc(F)cc3)c1=O)CCCCC2,-3,0.3,-14,.
CC(=O)NC(CC(=O)Nc1nc(C)cs1)c1ccccc1 (stereo not drawn),15,-0.08,-13,.
c1nnc(NC2=NCCC2)s1,.,1.6*,.,0.078
SMILES,Calb biofilm kill,ROMK primary,Pf gametocyte,ROMK retest
COc1ccc(C(=O)Nc2ccc(OC)c(OC)c2)cc1,.,0.05,.,.
N#CC1=C(N)Oc2cc3c(cc2C1c1ccc(Cl)cc1)OCO3 (stereo not drawn),.,0.0072,-11,.
COc1ccc(NC(=O)N(C)C[C@H]2Oc3c(NS(=O)(=O)c4cccs4)cccc3C(=O)N([C@@H](C)CO)C[C@@H]2C)cc1,.,.,9,.
COCCC(=O)Nc1c(-c2ccccc2)c2cc(Br)ccc2[nH]c1=O,.,.,21,.
CNC(=O)c1[nH]cnc1C(=O)Nc1ccc(OC)cc1,4,3.4*,-15,0.087
O=C(Nc1ccc2c(c1)OCCO2)c1ccc(Br)c(S(=O)(=O)N2CCOCC2)c1,.,-1.6,.,.
Nc1c(C(=O)N/N=C/c2ccc(Cl)cc2)cnn1-c1ccccc1,28,-1.6,-12,.
Cc1cccc(NC(=S)NC(=O)c2ccc(Br)o2)c1C,12,0.12,9,.
CCCCCCC(=O)Nc1nc(C)c(-c2csc(Nc3ccccc3OC)n2)s1,.,.,7,.
Cc1ccc(CNC(=O)CCc2nnc(Cc3ccc(-c4ccccc4)cc3)o2)o1,26,0.24,.,.
Cc1ccc(C(=O)NC(=S)N2CCN(c3ccccc3F)CC2)cc1,9,3.4*,-25,0.1*
COc1cc(C(=O)Nc2cccc(S(=O)(=O)N3CCCC3)c2)cc(OC)c1C,21,.,16,.
Cc1nn(CCCC(=O)NCc2ccc(F)cc2)c(C)c1[N+](=O)[O-],8,-0.75,6,.
